In ChEMBL document CHEMBL1144702, “Synthesis and structure-activity relationship studies on tryprostatin A, an inhibitor of breast cancer resistance protein” (Bioorg Med Chem, 2008):
pIC50: −log10 of the molar value.

Tested on: PC-3
Assay: Cytotoxicity against human PC3 cells after 72 hrs by Cell Titer 96 Aqueous Non-Radioactive assay
Format: functional
Settings: PC-3, 72 h
How it was run: (§1)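 MCF7, NCI-H520 and PC-3 cells in RPMI-1640 + 10% FBS, 2 mM L-glutamine, 0.1 mM non-essential amino acids; 1 × 10^4 cells/well, 24 h at 37 °C, then drug in DMSO or EtOH (<1%) for 72 h. Cells under 50% survival at 100 μM retested over further concentrations for GI50. MTS/PMS read at 490 nm, blank subtracted, versus vehicle wells; quadruplicate or more.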

Compound	GI50 [µM]
CC(C)=CCc1[nH]c2ccccc2c1C[C@@H]1NC(=O)[C@@H]2CCCN2C1=O [TRYPROSTATIN B]	> 100
COc1ccc2c(C[C@@H]3NC(=O)[C@H]4CCCN4C3=O)c(CC=C(C)C)[nH]c2c1	> 100

Tested on: OVCAR-3
Assay: Cytotoxicity against human OVCAR-3 cells
Format: functional
Settings: not given

Compound	GI50 [µM]
CC(C)=CCc1[nH]c2ccccc2c1C[C@@H]1NC(=O)[C@@H]2CCCN2C1=O [TRYPROSTATIN B]	> 100
COc1ccc2c(C[C@@H]3NC(=O)[C@H]4CCCN4C3=O)c(CC=C(C)C)[nH]c2c1	85.5

Tested on: MCF7
Assay: Cytotoxicity against human MCF7 cells at 10 uM after 72 hrs by Cell Titer 96 Aqueous Non-Radioactive assay
Format: functional
Settings: MCF7, 72 h, read-out: Inhibition
How it was run: (§2)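 MCF7, NCI-H520 or PC-3 cells (RPMI-1640, 10% FBS) plated 1 × 10^4/well, 24 h at 37 °C, exposed 72 h to drug at 10 or 100 μM in DMSO or EtOH vehicle (controls usually 0.2%). Survival by MTS/PMS formazan absorbance at 490 nm, plate blank subtracted, as percent of vehicle wells; quadruplicate; etoposide or m-AMSA positive controls.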

Compound	cell survival (% of vehicle control) at 10 µM [%]
CC(C)=CCc1[nH]c2ccccc2c1C[C@@H]1NC(=O)[C@@H]2CCCN2C1=O [TRYPROSTATIN B]	88.2
COc1ccc2c(C[C@@H]3NC(=O)[C@H]4CCCN4C3=O)c(CC=C(C)C)[nH]c2c1	> 100

Tested on: HT-29
Assay: Cytotoxicity against human HT29 cells
Format: functional
Settings: not given

Compound	GI50 [µM]
COc1ccc2c(C[C@@H]3NC(=O)[C@H]4CCCN4C3=O)c(CC=C(C)C)[nH]c2c1	40.3

Tested on: PC-3
Assay: Cytotoxicity against human PC3 cells at 100 uM after 72 hrs by Cell Titer 96 Aqueous Non-Radioactive assay
Format: functional
Settings: PC-3, 72 h, read-out: Inhibition
How it was run: as §2

Compound	percent cell survival at 100 µM [%]
CC(C)=CCc1[nH]c2ccccc2c1C[C@@H]1NC(=O)[C@@H]2CCCN2C1=O [TRYPROSTATIN B]	68.9
COc1ccc2c(C[C@@H]3NC(=O)[C@H]4CCCN4C3=O)c(CC=C(C)C)[nH]c2c1	> 100

Tested on: BT-549
Assay: Cytotoxicity against human BT549 cells
Format: functional
Settings: not given

Compound	GI50 [µM]
CC(C)=CCc1[nH]c2ccccc2c1C[C@@H]1NC(=O)[C@@H]2CCCN2C1=O [TRYPROSTATIN B]	58.2
COc1ccc2c(C[C@@H]3NC(=O)[C@H]4CCCN4C3=O)c(CC=C(C)C)[nH]c2c1	> 100

Tested on: PC-3
Assay: Cytotoxicity against human PC3 cells at 10 uM after 72 hrs by Cell Titer 96 Aqueous Non-Radioactive assay
Format: functional
Settings: PC-3, 72 h, read-out: Inhibition
How it was run: as §2

Compound	percent cell survival relative to vehicle control at 10 µM [%]
CC(C)=CCc1[nH]c2ccccc2c1C[C@@H]1NC(=O)[C@@H]2CCCN2C1=O [TRYPROSTATIN B]	95.5
COc1ccc2c(C[C@@H]3NC(=O)[C@H]4CCCN4C3=O)c(CC=C(C)C)[nH]c2c1	> 100

Tested on: HOP-92
Assay: Cytotoxicity against human HOP92 cells
Format: functional
Settings: not given

Compound	GI50 [µM]
CC(C)=CCc1[nH]c2ccccc2c1C[C@@H]1NC(=O)[C@@H]2CCCN2C1=O [TRYPROSTATIN B]	43.1
COc1ccc2c(C[C@@H]3NC(=O)[C@H]4CCCN4C3=O)c(CC=C(C)C)[nH]c2c1	16.8

Tested on: DU-145
Assay: Cytotoxicity against human DU145 cells
Format: functional
Settings: not given

Compound	GI50 [µM]
CC(C)=CCc1[nH]c2ccccc2c1C[C@@H]1NC(=O)[C@@H]2CCCN2C1=O [TRYPROSTATIN B]	> 100
COc1ccc2c(C[C@@H]3NC(=O)[C@H]4CCCN4C3=O)c(CC=C(C)C)[nH]c2c1	> 100

Tested on: MOLT-4
Assay: Cytotoxicity against human MOLT4 cells
Format: functional
Settings: not given

Compound	GI50 [µM]
CC(C)=CCc1[nH]c2ccccc2c1C[C@@H]1NC(=O)[C@@H]2CCCN2C1=O [TRYPROSTATIN B]	> 100
COc1ccc2c(C[C@@H]3NC(=O)[C@H]4CCCN4C3=O)c(CC=C(C)C)[nH]c2c1	> 100

Tested on: IGROV-1
Assay: Cytotoxicity against human IGROV1 cells
Format: functional
Settings: not given

Compound	GI50 [µM]
CC(C)=CCc1[nH]c2ccccc2c1C[C@@H]1NC(=O)[C@@H]2CCCN2C1=O [TRYPROSTATIN B]	> 100
COc1ccc2c(C[C@@H]3NC(=O)[C@H]4CCCN4C3=O)c(CC=C(C)C)[nH]c2c1	50

Tested on: MCF7
Assay: Cytotoxicity against human MCF7 cells after 72 hrs by Cell Titer 96 Aqueous Non-Radioactive assay
Format: functional
Settings: MCF7, 72 h
How it was run: as §1

Compound	GI50 [µM]
CC(C)=CCc1[nH]c2ccccc2c1C[C@@H]1NC(=O)[C@@H]2CCCN2C1=O [TRYPROSTATIN B]	> 100
COc1ccc2c(C[C@@H]3NC(=O)[C@H]4CCCN4C3=O)c(CC=C(C)C)[nH]c2c1	> 100

Tested on: SR
Assay: Cytotoxicity against human SR cells
Format: functional
Settings: not given

Compound	GI50 [µM]
CC(C)=CCc1[nH]c2ccccc2c1C[C@@H]1NC(=O)[C@@H]2CCCN2C1=O [TRYPROSTATIN B]	50.6
COc1ccc2c(C[C@@H]3NC(=O)[C@H]4CCCN4C3=O)c(CC=C(C)C)[nH]c2c1	76.9

Tested on: EKVX
Assay: Cytotoxicity against human EKVX cells
Format: functional
Settings: not given

Compound	GI50 [µM]
CC(C)=CCc1[nH]c2ccccc2c1C[C@@H]1NC(=O)[C@@H]2CCCN2C1=O [TRYPROSTATIN B]	> 100
COc1ccc2c(C[C@@H]3NC(=O)[C@H]4CCCN4C3=O)c(CC=C(C)C)[nH]c2c1	> 100

Tested on: not listed separately
Assay: Inhibition of tubulin polymerization in presence of microtubule-associated proteins
Settings: not given
How it was run: (§3)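 Tubulin containing MAPs in PME buffer (100 mM PIPES pH 6.9, 2 mM EGTA, 1 mM MgSO4) with GTP and drug in DMSO, tubulin added last; 37 °C, absorbance change at 351 nm over 10 min. Drug concentration varied across runs for delta absorbance versus concentration curves; colchicine standard curves made for each tubulin batch.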

Compound	pIC50
CC(C)=CCc1[nH]c2ccccc2c1C[C@@H]1NC(=O)[C@@H]2CCCN2C1=O [TRYPROSTATIN B]	< 3.15

Tested on: not listed separately
Assay: Cytotoxicity against human HL60 (TB) cells
Format: functional
Settings: HL-60

Compound	GI50 [µM]
CC(C)=CCc1[nH]c2ccccc2c1C[C@@H]1NC(=O)[C@@H]2CCCN2C1=O [TRYPROSTATIN B]	> 100
COc1ccc2c(C[C@@H]3NC(=O)[C@H]4CCCN4C3=O)c(CC=C(C)C)[nH]c2c1	> 100

Tested on: not listed separately
Assay: Cytotoxicity against human H520 cells at 100 uM after 72 hrs by Cell Titer 96 Aqueous Non-Radioactive assay
Format: functional
Settings: NCI-H520, 72 h, read-out: Inhibition
How it was run: as §2

Compound	cell survival (% of vehicle control) at 100 µM [%]
CC(C)=CCc1[nH]c2ccccc2c1C[C@@H]1NC(=O)[C@@H]2CCCN2C1=O [TRYPROSTATIN B]	60.5
COc1ccc2c(C[C@@H]3NC(=O)[C@H]4CCCN4C3=O)c(CC=C(C)C)[nH]c2c1	98.5

Tested on: LOX IMVI
Assay: Cytotoxicity against human LOX IMVI cells
Format: functional
Settings: not given

Compound	GI50 [µM]
CC(C)=CCc1[nH]c2ccccc2c1C[C@@H]1NC(=O)[C@@H]2CCCN2C1=O [TRYPROSTATIN B]	> 100
COc1ccc2c(C[C@@H]3NC(=O)[C@H]4CCCN4C3=O)c(CC=C(C)C)[nH]c2c1	> 100

Tested on: UO-31
Assay: Cytotoxicity against human UO31 cells
Format: functional
Settings: not given

Compound	GI50 [µM]
CC(C)=CCc1[nH]c2ccccc2c1C[C@@H]1NC(=O)[C@@H]2CCCN2C1=O [TRYPROSTATIN B]	> 100
COc1ccc2c(C[C@@H]3NC(=O)[C@H]4CCCN4C3=O)c(CC=C(C)C)[nH]c2c1	> 100

Tested on: K562
Assay: Cytotoxicity against human K562 cells
Format: functional
Settings: not given

Compound	GI50 [µM]
CC(C)=CCc1[nH]c2ccccc2c1C[C@@H]1NC(=O)[C@@H]2CCCN2C1=O [TRYPROSTATIN B]	56.1
COc1ccc2c(C[C@@H]3NC(=O)[C@H]4CCCN4C3=O)c(CC=C(C)C)[nH]c2c1	> 100

Tested on: not listed separately
Assay: Inhibition of tubulin polymerization in presence of microtubule-associated proteins at 60 uM
Settings: not given
How it was run: as §3

Compound	inhibition [%]
COc1ccc2c(C[C@@H]3NC(=O)[C@H]4CCCN4C3=O)c(CC=C(C)C)[nH]c2c1	< 2

Tested on: not listed separately
Assay: Cytotoxicity against human H520 cells at 10 uM after 72 hrs by Cell Titer 96 Aqueous Non-Radioactive assay
Format: functional
Settings: NCI-H520, 72 h, read-out: Inhibition
How it was run: as §2

Compound	percent cell survival relative to vehicle at 10 µM [%]
CC(C)=CCc1[nH]c2ccccc2c1C[C@@H]1NC(=O)[C@@H]2CCCN2C1=O [TRYPROSTATIN B]	77.6
COc1ccc2c(C[C@@H]3NC(=O)[C@H]4CCCN4C3=O)c(CC=C(C)C)[nH]c2c1	99.3

Tested on: not listed separately
Assay: Cytotoxicity against human […]
Format: functional
Settings: not given

Compound	GI50 [µM]
CC(C)=CCc1[nH]c2ccccc2c1C[C@@H]1NC(=O)[C@@H]2CCCN2C1=O [TRYPROSTATIN B]	> 100
COc1ccc2c(C[C@@H]3NC(=O)[C@H]4CCCN4C3=O)c(CC=C(C)C)[nH]c2c1	> 100

Tested on: RPMI-8226
Assay: Cytotoxicity against human RPMI8226 cells
Format: functional
Settings: not given

Compound	GI50 [µM]
CC(C)=CCc1[nH]c2ccccc2c1C[C@@H]1NC(=O)[C@@H]2CCCN2C1=O [TRYPROSTATIN B]	> 100
COc1ccc2c(C[C@@H]3NC(=O)[C@H]4CCCN4C3=O)c(CC=C(C)C)[nH]c2c1	92

Tested on: COLO 205
Assay: Cytotoxicity against human COLO205 cells
Format: functional
Settings: not given

Compound	GI50 [µM]
CC(C)=CCc1[nH]c2ccccc2c1C[C@@H]1NC(=O)[C@@H]2CCCN2C1=O [TRYPROSTATIN B]	> 100
COc1ccc2c(C[C@@H]3NC(=O)[C@H]4CCCN4C3=O)c(CC=C(C)C)[nH]c2c1	> 100

Tested on: MCF7
Assay: Cytotoxicity against human MCF7 cells at 100 uM after 72 hrs by Cell Titer 96 Aqueous Non-Radioactive assay
Format: functional
Settings: MCF7, 72 h, read-out: Inhibition
How it was run: as §2

Compound	cell survival (% of vehicle control) at 100 µM [%]
CC(C)=CCc1[nH]c2ccccc2c1C[C@@H]1NC(=O)[C@@H]2CCCN2C1=O [TRYPROSTATIN B]	66.7
COc1ccc2c(C[C@@H]3NC(=O)[C@H]4CCCN4C3=O)c(CC=C(C)C)[nH]c2c1	99

Tested on: CCRF-CEM
Assay: Cytotoxicity against human CCRF-CEM cells
Format: functional
Settings: not given

Compound	GI50 [µM]
CC(C)=CCc1[nH]c2ccccc2c1C[C@@H]1NC(=O)[C@@H]2CCCN2C1=O [TRYPROSTATIN B]	> 100
COc1ccc2c(C[C@@H]3NC(=O)[C@H]4CCCN4C3=O)c(CC=C(C)C)[nH]c2c1	99.4
